Measured values: article PMC11888271 (bioRxiv, 2025)
Where “and” joins values, the source holds several entries; their conditions need not be identical. Equal values may be shown once. Peptide text beside a SMILES is read from it. * marks the point of attachment. Cbz = O=C(OCc1ccccc1)*; CH2F = FC*

Legend:
Assay type in all cases: biochemical
caspase-7 = biological target: T1, caspase-7 (Homo sapiens, UniProt P55210); test: In vitro inhibition assay, caspase-7
T1 sequence (P55210 24-198 limits assumed): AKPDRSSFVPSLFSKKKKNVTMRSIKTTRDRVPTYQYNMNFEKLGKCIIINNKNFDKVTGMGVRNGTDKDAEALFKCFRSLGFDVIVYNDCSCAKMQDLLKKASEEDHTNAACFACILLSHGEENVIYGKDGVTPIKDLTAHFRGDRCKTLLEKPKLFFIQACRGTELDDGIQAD
T1 sequence (P55210 207-303 limits assumed): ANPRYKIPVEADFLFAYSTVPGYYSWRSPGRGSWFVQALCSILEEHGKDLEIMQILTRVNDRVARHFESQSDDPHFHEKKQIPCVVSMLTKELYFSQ
How it was run: (§1)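 Recombinant caspase at 0.25 activity units/µL in pH 7 PIPES buffer (100 mM NaCl, 10 mM DTT, 1 mM EDTA, 0.1% CHAPS, 10% sucrose). Saturating AMC substrate: Ac-WEHD 200 µM (caspase-1, -5) or 1000 µM (-4, -11); Ac-DEVD 100 µM (-3, -6, -7), or 25 µM for -3/-7 with a pan-caspase FMK inhibitor. Fluorescence read every 5 min. Background-subtracted linear rates normalised to no-inhibitor; three runs pooled and fitted to Y=100/(1+X/IC50).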

caspase-3 = biological target: T2, caspase-3 (Homo sapiens, UniProt P42574); test: In vitro inhibition assay, caspase-3
T2 sequence (P42574 29-175 limits assumed): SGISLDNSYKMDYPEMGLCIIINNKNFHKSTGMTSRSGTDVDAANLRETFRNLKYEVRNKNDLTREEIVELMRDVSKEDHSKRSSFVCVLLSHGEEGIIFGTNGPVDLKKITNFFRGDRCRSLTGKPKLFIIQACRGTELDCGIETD
T2 sequence (P42574 176-277 limits assumed): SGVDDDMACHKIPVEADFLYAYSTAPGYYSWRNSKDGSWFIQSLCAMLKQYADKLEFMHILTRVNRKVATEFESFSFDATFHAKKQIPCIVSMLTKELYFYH
How it was run: as §1

caspase-8 = caspase-8 (Homo sapiens, UniProt Q14790); test: In vitro inhibition assay, caspase-8; conditions: IC50, caspase-8, 0.25 activity units/μL, 200 μM Ac-LEHD-AMC substrate
caspase-6 = biological target: T3, caspase-6 (Homo sapiens, UniProt P55212); test: In vitro inhibition assay, caspase-6
T3 sequence (P55212 24-179 limits assumed): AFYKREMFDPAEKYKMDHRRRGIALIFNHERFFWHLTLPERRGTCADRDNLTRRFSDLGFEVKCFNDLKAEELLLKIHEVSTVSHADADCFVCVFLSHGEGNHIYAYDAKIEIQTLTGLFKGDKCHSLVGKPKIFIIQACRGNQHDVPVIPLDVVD
T3 sequence (P55212 194-293 limits assumed): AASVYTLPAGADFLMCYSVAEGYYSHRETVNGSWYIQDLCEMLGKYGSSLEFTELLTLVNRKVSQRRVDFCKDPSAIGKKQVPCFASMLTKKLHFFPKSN
How it was run: as §1

caspase-9 = biological target: T4, caspase-9 (Homo sapiens, UniProt P55211); test: In vitro inhibition assay, caspase-9; conditions: IC50, caspase-9 (different preparation), 1 activity unit/μL, 200 μM Ac-LEHD-AMC substrate
T4 sequence (P55211 1-315 limits assumed): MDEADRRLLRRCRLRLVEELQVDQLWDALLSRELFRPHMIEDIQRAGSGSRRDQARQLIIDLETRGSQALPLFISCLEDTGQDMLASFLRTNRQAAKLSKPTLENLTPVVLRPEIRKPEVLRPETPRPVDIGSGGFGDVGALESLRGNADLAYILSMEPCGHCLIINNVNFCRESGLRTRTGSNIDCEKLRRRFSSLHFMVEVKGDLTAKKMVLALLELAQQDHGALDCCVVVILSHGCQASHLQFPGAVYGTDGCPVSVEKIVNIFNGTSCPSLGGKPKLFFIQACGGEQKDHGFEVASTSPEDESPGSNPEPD
T4 sequence (P55211 331-416 limits assumed): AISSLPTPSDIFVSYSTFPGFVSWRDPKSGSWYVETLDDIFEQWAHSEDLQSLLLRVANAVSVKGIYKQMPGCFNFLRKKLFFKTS

caspase-5 = biological target: T5, caspase-5 (Homo sapiens, UniProt P51878); test: In vitro inhibition assay, caspase-5
T5 sequence (P51878 137-327 limits assumed): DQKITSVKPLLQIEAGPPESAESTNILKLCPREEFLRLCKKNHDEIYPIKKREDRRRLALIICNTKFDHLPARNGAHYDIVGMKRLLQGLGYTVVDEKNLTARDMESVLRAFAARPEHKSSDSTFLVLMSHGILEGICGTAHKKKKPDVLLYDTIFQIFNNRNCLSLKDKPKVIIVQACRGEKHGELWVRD
T5 sequence (P51878 347-434 limits assumed): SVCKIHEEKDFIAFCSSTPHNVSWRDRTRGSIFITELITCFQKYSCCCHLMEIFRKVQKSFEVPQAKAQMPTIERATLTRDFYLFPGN
How it was run: as §1

caspase-10 = biological target: T6, caspase-10 (Homo sapiens, UniProt Q92851); test: In vitro inhibition assay, caspase-10; conditions: IC50, caspase-10, 0.25 activity units/μL, 200 μM Ac-LEHD-AMC substrate
T6 sequence (Q92851 220-415 limits assumed): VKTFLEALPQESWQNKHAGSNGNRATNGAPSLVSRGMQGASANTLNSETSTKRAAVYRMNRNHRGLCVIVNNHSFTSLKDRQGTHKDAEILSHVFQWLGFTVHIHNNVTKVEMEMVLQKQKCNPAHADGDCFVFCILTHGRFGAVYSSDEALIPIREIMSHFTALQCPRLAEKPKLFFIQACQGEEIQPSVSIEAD
T6 sequence (Q92851 416-521 limits assumed): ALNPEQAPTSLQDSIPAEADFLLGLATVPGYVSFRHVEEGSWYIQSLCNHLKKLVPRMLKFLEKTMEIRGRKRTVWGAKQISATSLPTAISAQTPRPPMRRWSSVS

caspase-1 = biological target: T7, caspase-1 (Homo sapiens, UniProt P29466); test: In vitro inhibition assay, caspase-1
T7 sequence (P29466 120-297 limits assumed): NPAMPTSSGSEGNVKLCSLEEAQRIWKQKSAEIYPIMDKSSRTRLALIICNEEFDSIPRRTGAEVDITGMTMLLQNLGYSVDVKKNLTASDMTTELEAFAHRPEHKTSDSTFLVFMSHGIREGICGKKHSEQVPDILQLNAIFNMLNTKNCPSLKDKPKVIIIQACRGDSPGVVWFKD
T7 sequence (P29466 317-404 limits assumed): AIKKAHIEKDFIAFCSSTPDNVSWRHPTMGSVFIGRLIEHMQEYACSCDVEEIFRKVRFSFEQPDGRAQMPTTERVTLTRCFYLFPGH
How it was run: as §1

caspase-11 = biological target: T8, caspase-11 (Mus musculus, UniProt P70343); test: In vitro inhibition assay, caspase-11
T8 sequence (P70343 81-266 limits assumed): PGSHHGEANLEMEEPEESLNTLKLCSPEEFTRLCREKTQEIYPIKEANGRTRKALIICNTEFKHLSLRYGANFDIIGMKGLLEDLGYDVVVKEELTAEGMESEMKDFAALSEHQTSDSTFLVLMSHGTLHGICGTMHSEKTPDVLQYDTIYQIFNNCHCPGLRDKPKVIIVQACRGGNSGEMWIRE
T8 sequence (P70343 286-373 limits assumed): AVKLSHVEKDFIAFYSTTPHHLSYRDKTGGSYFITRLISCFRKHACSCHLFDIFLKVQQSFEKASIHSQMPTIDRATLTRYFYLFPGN
How it was run: as §1

caspase-4 = biological target: T9, caspase-4 (Homo sapiens, UniProt P49662); test: In vitro inhibition assay, caspase-4
T9 sequence (P49662 81-270 limits assumed): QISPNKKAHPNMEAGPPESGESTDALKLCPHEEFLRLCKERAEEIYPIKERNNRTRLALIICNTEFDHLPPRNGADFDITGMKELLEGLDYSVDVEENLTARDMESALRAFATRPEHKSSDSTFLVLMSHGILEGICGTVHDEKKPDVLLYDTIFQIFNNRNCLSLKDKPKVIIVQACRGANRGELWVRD
T9 sequence (P49662 290-377 limits assumed): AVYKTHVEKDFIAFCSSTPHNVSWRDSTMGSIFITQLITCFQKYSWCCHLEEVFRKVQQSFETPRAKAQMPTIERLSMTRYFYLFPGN
How it was run: as §1

Sequence of caspase-8 (Q14790 217-374 limits assumed): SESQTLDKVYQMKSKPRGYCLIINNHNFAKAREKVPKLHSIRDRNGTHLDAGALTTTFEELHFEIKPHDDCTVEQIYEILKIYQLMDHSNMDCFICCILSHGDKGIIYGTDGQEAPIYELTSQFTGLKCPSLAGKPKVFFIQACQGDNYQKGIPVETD
Sequence of caspase-8 (Q14790 385-479 limits assumed): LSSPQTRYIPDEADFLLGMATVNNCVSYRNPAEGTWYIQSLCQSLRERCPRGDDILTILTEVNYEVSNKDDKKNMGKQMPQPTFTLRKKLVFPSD

IC50 (caspase-7) [µM]	IC50 (caspase-3) [µM]	IC50 (caspase-8)	IC50 (caspase-6) [µM]	IC50 (caspase-9)	IC50 (caspase-5) [µM]	IC50 (caspase-10)	IC50 (caspase-1) [µM]	IC50 (caspase-11) [µM]	IC50 (caspase-4) [µM]	SMILES
2.63 ± 0.54	1.88 ± 0.26	0.35 ± 0.1 µM	0.06 ± 0.04	3.7 µM and 3.65 µM	19.9 ± 1.19	5.76 ± 1.1 µM	5.72 ± 0.47			CC[C@H](C)[C@H](NC(=O)OCc1ccccc1)C(=O)N[C@@H](CCC(=O)OC)C(=O)N[C@H](C(=O)N[C@@H](CC(=O)OC)C(=O)CF)[C@@H](C)O [z-IETD-FMK] (Cbz-IE(OMe)TD(OMe)-CH2F)
> 100	> 100	1 µM and 1.02 µM	> 100	4 µM and 4.01 µM	19.5 ± 1.37	42 µM and 42.3 µM	0.53 ± 0.09	81 ± 2.77	30.1 ± 2.67	CCO[C@@H]1OC(=O)C[C@@H]1NC(=O)[C@@H]1CCCN1C(=O)[C@@H](NC(=O)c1ccc(N)c(Cl)c1)C(C)(C)C [VX-765, (S)-1-((S)-2-{[1-(4-amino-3-chloro-phenyl)-methanoyl]-amino}-3,3-dimethyl-butanoyl)-pyrrolidine-2-carboxylic acid ((2R,3S)-2-ethoxy-5-oxo-tetrahydro-furan-3-yl)-amide]
3.9 ± 0.29	1.07 ± 0.18	0.07 ± 0.01 µM	0.11 ± 0.06	1.5 µM and 1.58 µM	2.31 ± 0.31	3.59 ± 1.27 µM	0.82 ± 0.13			COC(=O)CC[C@H](NC(=O)[C@H](CC(C)C)NC(=O)OCc1ccccc1)C(=O)N[C@@H](Cc1c[nH]cn1)C(=O)N[C@@H](CC(=O)OC)C(=O)CF [z-LEHD-FMK] (Cbz-LE(OMe)HD(OMe)-CH2F)
